According to ChEMBL document CHEMBL1122273, “5-sulfamoylorthanilic acids, a sulfonamide series with salidiuretic activity” (J Med Chem, 1983):
Active and inactive are the calls of the source. No cut-off for these calls is given here.

Tests used:
Canis familiaris [1] = experiment: Saluretic activity in the dog measured as concentration of K+ in urinary excretion (2 animals/dose) at (dose 1.56 mg/Kg, perorally); format: functional, Canis lupus familiaris, Urine
How it was run: (§1)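 Male beagles trained to the procedures, food withdrawn 24 h before, tap water ad libitum. Bladder emptied by catheter, then 20 mL/kg tap water by stomach tube, plus 4 mL/kg orally at each hourly catheterization up to 8 h. The first 2 h of urine served as control. Compound given orally after the second catheterization. Urine from 1–6 h post-dose pooled; Na⁺ and K⁺ by flame photometry, Cl⁻ argentometrically, in mequiv/kg.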

Canis familiaris [2] = experiment: Salidiuretic activity on the basis of the 1.56 mg/Kg perorally dog assay; compound was found to be highly active; format: functional, organism-based; conditions: Canis lupus familiaris; Urine
Rattus norvegicus [3] = species on record: Rattus norvegicus; experiment: Saluretic activity in the rat measured as concentration of chloride in urine; format: functional
How it was run: (§2)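 Rats deprived of food 24 h, water ad libitum, dosed 50 mg/kg by stomach tube as suspension in 2% starch, no extra water load. Groups of three in diuresis funnels; urine over first 5 h collected. Na⁺ and K⁺ by flame photometry, Cl⁻ argentometrically; expressed as mequiv/kg.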

Rattus norvegicus [4] = experiment: Salidiuretic activity on the basis of the 50 mg/kg perorally rat assay; NA means inactive; conditions: Urine
[5] = It is the ratio, measured as saluretic activity in the dog as concentration of Cl- in urinary excretion (dose 1.56 mg/Kg, perorally) to that of (Na+)+(K+); format: functional, Urine
How it was run: (§3)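 Trained male beagles, fasted 24 h with tap water ad libitum. Bladder emptied by catheter, then 20 mL/kg tap water by stomach tube, with 4 mL/kg water at each hourly catheterization up to 8 h. The first 2 h of urine served as control. Oral dosing came after the second catheterization, and 1–6 h urine was pooled. Na⁺ and K⁺ were measured by flame photometry, Cl⁻ argentometrically, in mequiv/kg.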

Rattus norvegicus [6] = species on record: Rattus norvegicus; experiment: Saluretic activity in the rat measured as concentration of Na+ in urine; format: functional; how it was run: as §2
Rattus norvegicus [7] = species on record: Rattus norvegicus; experiment: Saluretic activity in the rat measured as concentration of K+ in urine; format: functional; how it was run: as §2
Canis familiaris [8] = experiment: Diuretic activity in the dog (2 animals/dose) at (dose 12.5 mg/Kg), when administered perorally; format: functional, Canis lupus familiaris, Urine; how it was run: as §3
Canis familiaris [9] = experiment: Saluretic activity in the dog measured as concentration of Cl - in urinary excretion (2 animals/dose) at (dose 1.56 mg/Kg, perorally); format: functional, Canis lupus familiaris, Urine; how it was run: as §1
Canis familiaris [10] = experiment: Diuretic activity in the dog (2 animals/dose) at (dose 1.56 mg/Kg), when administered perorally; format: functional, Canis lupus familiaris, Urine; how it was run: as §3
Canis familiaris [11] = experiment: Saluretic activity in the dog measured as concentration of Na+ in urinary excretion (2 animals/dose) at (dose 12.5 mg/Kg, perorally); format: functional, Canis lupus familiaris, Urine
How it was run: (§4)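 Male beagles trained to rest on a table and to accept stomach tube and catheter. Food withdrawn 24 h before, tap water ad libitum. Bladder emptied by catheter, then 20 mL/kg tap water by stomach tube. Catheterized hourly up to 8 h with 4 mL/kg water orally each time; first 2 h urine served as control. Oral dosing after second catheterization. Pooled 1–6 h urine; Na⁺/K⁺ by flame photometry, Cl⁻ argentometrically.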

Canis familiaris [12] = experiment: Saluretic activity in the dog measured as concentration of Cl - in urinary excretion (2 animals/dose) at (dose 12.5 mg/Kg, perorally); format: functional, Canis lupus familiaris, Urine; how it was run: as §1
Canis familiaris [13] = experiment: Saluretic activity in the dog measured as concentration of Na+ in urinary excretion (2 animals/dose) at (dose 1.56 mg/Kg, perorally); format: functional, Canis lupus familiaris, Urine; how it was run: as §4
[14] = It is the ratio, measured as saluretic activity in the dog as concentration of Cl- in urinary excretion (dose 12.5 mg/Kg, perorally) to that of (Na++K+); format: functional, Urine; how it was run: as §3
[15] = It is the ratio, measured as saluretic activity in the dog as concentration of Na+ in urinary excretion (dose 12.5 mg/Kg, perorally) to that of K; format: functional, Urine; how it was run: as §3
Rattus norvegicus [16] = species on record: Rattus norvegicus; experiment: Diuretic activity in the rats, determined by a modified Lipschitz test; format: functional, Urine
How it was run: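 Modified Lipschitz test: rats deprived of water 24 h, grouped in threes of similar weight in diuresis funnels. Oral dose of 50 mg/kg, suspended in 2% starch solution, by stomach tube.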

Canis familiaris [17] = experiment: Saluretic activity in the dog measured as concentration of K+ in urinary excretion (2 animals/dose) at (dose 12.5 mg/Kg, perorally); format: functional, Canis lupus familiaris, Urine; how it was run: as §4
[18] = It is the ratio, measured as saluretic activity in the dog as concentration of Na+ in urinary excretion (dose 1.56 mg/Kg, perorally) to that of K; format: functional, Urine; how it was run: as §3
[19] = It is the ratio, measured as saluretic activity in the dog as concentration of Cl- in urinary excretion (dose 1.56 mg/Kg, po) to that of (Na+)+(K+); format: functional, Urine; how it was run: as §3
Canis familiaris [20] = experiment: Sailuric activity in the dog measured as concentration of Cl - in urinary excretion (2 animals/dose) at (dose 1.56 mg/Kg, po); format: functional, Canis lupus familiaris, Urine; how it was run: as §1
Canis familiaris [21] = experiment: Sailuric activity in the dog measured as concentration of Na+ in urinary excretion (2 animals/dose) at (dose 1.56 mg/Kg, po); format: functional, Canis lupus familiaris, Urine; how it was run: as §1
[22] = It is the ratio, measured as saluretic activity in the dog as concentration of Na+ in urinary excretion (dose 1.56mg/Kg, po) to that of K; format: functional, Urine; how it was run: as §3
Canis familiaris [23] = experiment: Sailuric activity in the dog measured as concentration of K+ in urinary excretion (2 animals/dose) at (dose 1.56 mg/Kg, po); format: functional, Canis lupus familiaris, Urine; how it was run: as §1
Canis familiaris [24] = experiment: Saluretic activity in the dog measured as concentration of Cl - in urinary excretion (2 animals/dose) at (dose 1.56 mg/Kg, po); format: functional, Canis lupus familiaris, Urine; how it was run: as §1
Canis familiaris [25] = experiment: Saluretic activity in the dog measured as concentration of K+ in urinary excretion (2 animals/dose) at (dose 1.56 mg/Kg, po); format: functional, Canis lupus familiaris, Urine; how it was run: as §4
[26] = It is the ratio, measured as saluretic activity in the dog as concentration of Na+ in urinary excretion (dose 12.5 mg/Kg, po) to that of K; format: functional, Urine; how it was run: as §3
[27] = It is the ratio, measured as saluretic activity in the dog as concentration of Na+ in urinary excretion(dose 1.56 mg/kg, p.o.) to that of K; format: functional, Urine; conditions: route oral; how it was run: as §3
Canis familiaris [28] = experiment: Saluretic activity in the dog measured as concentration of Cl - in urinary excretion (2 animals/dose) at (dose 12.5 mg/Kg, po); format: functional, Canis lupus familiaris, Urine; how it was run: as §1
[29] = It is the ratio, measured as saluretic activity in the dog as concentration of Cl- in urinary excretion (dose 12.5 mg/Kg, po) to that of (Na++K+); format: functional, Urine; how it was run: as §3
Canis familiaris [30] = experiment: Saluretic activity in the dog measured as concentration of Na+ in urinary excretion (2 animals/dose) at (dose 1.56 mg/Kg, po); format: functional, Canis lupus familiaris, Urine; how it was run: as §4
Canis familiaris [31] = experiment: Saluretic activity in the dog measured as concentration of Na+ in urinary excretion (2 animals/dose) at (dose 12.5 mg/Kg, po); format: functional, Canis lupus familiaris, Urine; how it was run: as §4
Canis familiaris [32] = experiment: Saluretic activity in the dog measured as concentration of K+ in urinary excretion (2 animals/dose) at (dose 12.5 mg/Kg, po); format: functional, Canis lupus familiaris, Urine; how it was run: as §4
[33] = It is the ratio, measured as saluretic activity in the dog as concentration of Cl- in urinary excretion (dose mg/Kg, po) to that of (Na+)+(K+); format: functional, Urine; how it was run: as §3
[34] = It is the ratio, measured as saluretic activity in the dog as concentration of Na+ in urinary excretion (dose 1.56 mg/Kg, po) to that of K; format: functional, Urine; how it was run: as §3

Q: What does the source list for NS(=O)(=O)c1cc(S(=O)(=O)[O-])c(NCc2cccs2)cc1Oc1ccccc1.[K+]?
A: Saluretic activity (Canis familiaris [1]): 1.03 m equiv 6hr-1 kg-1; Saldiuretic activity (Canis familiaris [2]): Active; Saluretic activity (Rattus norvegicus [3]): 0.6 m equiv 5hr-1 kg-1; Diuretic activity (Rattus norvegicus [4]): inactive; Ratio [5]: 0.95; Saluretic activity (Rattus norvegicus [6]): 0.8 m equiv 5hr-1 kg-1; Saluretic activity (Rattus norvegicus [7]): 0.4 m equiv 5hr-1 kg-1; Diuretic activity (Canis familiaris [8]): 78 ml kg-1 6hr-1; Saldiuretic activity (Canis familiaris [9]): 4.45 m equiv 6hr-1 kg-1; Diuretic activity (Canis familiaris [10]): 58 ml kg-1 6hr-1; Saluretic activity (Canis familiaris [11]): 6.89 m equiv 6hr-1 kg-1; Saldiuretic activity (Canis familiaris [12]): 7.84 m equiv 6hr-1 kg-1; Saluretic activity (Canis familiaris [13]): 3.73 m equiv 6hr-1 kg-1; Ratio [14]: 0.95; Ratio [15]: 4.7; Diuretic activity (Rattus norvegicus [16]): 0.8 mL/kg; Saldiuretic activity (Canis familiaris [17]): 1.47 m equiv 6hr-1 kg-1; Ratio [18]: 3.6

Q: Which Ratio [19] does the source give for NS(=O)(=O)c1cc(S(=O)(=O)[O-])c(NCc2ccco2)cc1S(=O)(=O)C1CCCC1.[Na+] here?
A: 1

Q: What about the Saldiuretic activity (Canis familiaris [20]) of the same compound?
A: 5.26 m equiv 6hr-1 kg-1

Q: And the Saluretic activity (Rattus norvegicus [3])?
A: 9.5 m equiv 5hr-1 kg-1

Q: What about the Saluretic activity (Rattus norvegicus [6]) of the same compound?
A: 8 m equiv 5hr-1 kg-1

Q: And the Saluretic activity (Rattus norvegicus [7])?
A: 2 m equiv 5hr-1 kg-1

Q: What about the Saluretic activity (Canis familiaris [21]) of the same compound?
A: 4.24 m equiv 6hr-1 kg-1

Q: What about the Diuretic activity (Canis familiaris [10]) of the same compound?
A: 58 ml kg-1 6hr-1

Q: What about the Ratio [22] of the same compound?
A: 4.2

Q: What about the Saldiuretic activity (Canis familiaris [23]) of the same compound?
A: 1.02 m equiv 6hr-1 kg-1

Q: And the Diuretic activity (Rattus norvegicus [16])?
A: 4.3 mL/kg

Q: With NS(=O)(=O)c1cc(S(=O)(=O)[O-])c(NCc2ccco2)cc1S(=O)(=O)c1ccccc1.[K+] as the compound, how does the Saldiuretic activity (Canis familiaris [24]) read?
A: 1.09 m equiv 6hr-1 kg-1

Q: And the Ratio [19]?
A: 1.5

Q: What about the Saluretic activity (Canis familiaris [25]) of the same compound?
A: 0.25 m equiv 6hr-1 kg-1

Q: What about the Ratio [26] of the same compound?
A: 4.3

Q: What about the Saluretic activity (Rattus norvegicus [3]) of the same compound?
A: 9.8 m equiv 5hr-1 kg-1

Q: What about the Saluretic activity (Rattus norvegicus [6]) of the same compound?
A: 7.1 m equiv 5hr-1 kg-1

Q: What about the Saluretic activity (Rattus norvegicus [7]) of the same compound?
A: 2.6 m equiv 5hr-1 kg-1

Q: And the Diuretic activity (Canis familiaris [8])?
A: 59.7 ml kg-1 6hr-1

Q: And the Ratio [27]?
A: 2

Q: What about the Saldiuretic activity (Canis familiaris [28]) of the same compound?
A: 5.28 m equiv 6hr-1 kg-1

Q: And the Diuretic activity (Canis familiaris [10])?
A: 35.3 ml kg-1 6hr-1

Q: What about the Ratio [29] of the same compound?
A: 1.1

Q: And the Saluretic activity (Canis familiaris [30])?
A: 0.49 m equiv 6hr-1 kg-1

Q: And the Diuretic activity (Rattus norvegicus [16])?
A: 3.6 mL/kg

Q: What about the Saluretic activity (Canis familiaris [31]) of the same compound?
A: 4 m equiv 6hr-1 kg-1

Q: What about the Saluretic activity (Canis familiaris [32]) of the same compound?
A: 0.93 m equiv 6hr-1 kg-1

Q: What does the source list for NS(=O)(=O)c1cc(S(=O)(=O)[O-])c(NCc2ccco2)cc1[S+]([O-])C1CCCCC1.[Na+] (centres undefined)?
A: Saldiuretic activity (Canis familiaris [24]): 1.27 m equiv 6hr-1 kg-1; Saluretic activity (Canis familiaris [25]): 0.33 m equiv 6hr-1 kg-1; Saluretic activity (Rattus norvegicus [3]): 1.7 m equiv 5hr-1 kg-1; Saluretic activity (Rattus norvegicus [6]): 1.3 m equiv 5hr-1 kg-1; Saluretic activity (Rattus norvegicus [7]): 1.4 m equiv 5hr-1 kg-1; Diuretic activity (Canis familiaris [10]): 48.4 ml kg-1 6hr-1; Ratio [33]: 1.4; Ratio [34]: 1.8; Saluretic activity (Canis familiaris [30]): 0.59 m equiv 6hr-1 kg-1; Diuretic activity (Rattus norvegicus [16]): 1.2 mL/kg
